Compound activity from PubChem.
Shown are actives, neighbours in structure and some others; about 2.7% of the full set was active somewhere.
CHO parental Ca = counter-screen for OX1R antagonists: effect in parental CHO cells. inhibition, % at 5.6 µM. parental CHO-K1, ATP-induced calcium, Fluo-8 fluorescence. 330,000 tested, 0.63% active;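 active = inhibition above that plate's mean sample inhibition plus 3 SD, cut at about 26% in these data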;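 also: 0% = ATP-challenged DMSO wells and 100% = DMSO wells without ATP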
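Test system: untransfected parental CHO cell line; also added: ATP stimulus; dosing: 5.6 µM, single dose; signal: calcium-sensitive Fluo-8 fluorescence; measure: percent inhibition of ATP-evoked calcium rise, normalized to controls; benchmarks: low control ATP plus DMSO, high control DMSO only; replication: one well per compound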
OX1R antag-1 = blocks the human orexin 1 receptor; O43613; OX1R-expressing cells, FRET antagonist read-out; inhibition, % at 6.6 µM; 330,000 tested, 1.8% active; in the data active = inhibition mostly above about 38%, no sharp cut-off; inactive = mostly below about 40%;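 also: 0% = agonist challenge alone and 100% = reference antagonist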
Target sequence (O43613 whole entry, looked up): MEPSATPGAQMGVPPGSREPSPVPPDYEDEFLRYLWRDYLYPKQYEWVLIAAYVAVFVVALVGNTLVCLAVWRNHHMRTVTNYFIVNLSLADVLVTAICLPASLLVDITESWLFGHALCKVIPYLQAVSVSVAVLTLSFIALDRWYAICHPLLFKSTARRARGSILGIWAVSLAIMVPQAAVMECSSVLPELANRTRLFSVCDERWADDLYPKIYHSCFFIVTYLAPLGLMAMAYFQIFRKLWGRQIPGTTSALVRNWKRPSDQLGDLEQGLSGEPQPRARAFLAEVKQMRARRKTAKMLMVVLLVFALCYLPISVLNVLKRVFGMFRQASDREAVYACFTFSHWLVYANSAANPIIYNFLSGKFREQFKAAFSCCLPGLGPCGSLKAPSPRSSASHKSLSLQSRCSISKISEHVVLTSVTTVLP
OXTR agonist = human OXTR agonism; activation, % at 3 µM; CHO-OTR cells, Fluo-8 calcium fluorescence; normalized: DMSO 0%, oxytocin 100%; 320,000 tested, 0.32% active; P30559;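 active = activation above the mean of all tested compounds plus 3 SD, cutoff set per screening run, cut at about 20% in these data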;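 also: peak over basal fluorescence ratio from a 100 s FLIPR kinetic read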
OX1R antag-2 = blocks the human orexin 1 receptor; O43613; 330,000 tested, 0.43% active; inhibition, % at 5 µM; CHO/OX1R cells, Fluo-8 calcium fluorescence, orexin A;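 active = inhibition above its plate's threshold, mean inhibition of all tested compounds on the plate plus 3 SD, cut at about 37% in these data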;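 also: 0% = orexin A challenge wells and 100% = SB-334867-A antagonist wells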
V1aR counter = activates human V1a receptor in oxytocin agonist counter-screen; P37288; CHO-V1R cells, Fluo-8 calcium fluorescence, agonist mode; 0% DMSO, 100% 3 nM vasopressin; activation, % at 3 µM; 320,000 tested, 0.25% active;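 active = activation above the mean activation of all tested compounds plus 3 SD, per screening run, cut at about 20% in these data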;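 also: signal is peak over basal fluorescence ratio across a 100 second FLIPR read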
OXTR potentiate = potentiators of human oxytocin receptor. CHO-OTR cells, Fluo-8 calcium fluorescence, potentiator mode; 0% = oxytocin EC15, 100% = EC100. AID 2445. activation, % at 3 µM. 320,000 tested, 0.061% active. P30559;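 active = activation above that plate's cutoff, the mean activation of tested compounds plus 3 SD, cut at about 6.6% in these data, passing the limit was not always enough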;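 also: 100% uses oxytocin at 75 nM as the full agonist control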
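System: human OTR in CHO cells; Also added: sub-maximal oxytocin, roughly EC15; Timing: compound 6 min at room temperature before oxytocin, 100 s read; Technique: Fluo-8 intracellular calcium fluorescence, ex 470-495, em 515-575 nm; Controls: oxytocin EC15 low and EC100 high; Replication: singlicate.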
* = called active by the depositor.

SMILES | CHO parental Ca | OX1R antag-1 | OXTR agonist | OX1R antag-2 | V1aR counter | OXTR potentiate
O=C(c1ccccc1[N+](=O)[O-])n1cnc2ccccc21 | 0.3 | 15.1 | -0.3 | 3.5 | 0.1 | -10.1
COc1ccc(CNC(=O)C(C)N2C(=O)NC(c3ccccc3)(c3ccccc3)C2=O)cc1 (configuration not stated) | -32.9 | 35.3* | -0.1 | 16.3 | 1.3 | -6.5
O=C(COC(=O)c1cccc(OC(F)F)c1)Nc1ncccn1 | -16.0 | 10.8 | 0.0 | -0.7 | 0.3 | -8.3
CN(C)c1ccc(NC(=O)CSc2nnc(-c3cccs3)n2Cc2ccco2)cc1 | -18.4 | 47.0* | -1.4 | 35.0 | -0.7 | 0.6
Oc1cc(Nc2ccccc2)cc2cccnc12 | 1.7 | 26.9 | 0.1 | 5.7 | 0.6 | -2.2
Cc1nnsc1C(=O)N1CCCC(Nc2ccc(F)c(F)c2)C1 (configuration not stated) | 1.8 | 6.9 | -0.3 | -0.6 | 0.5 | -5.7
O=C(Nc1ncc([N+](=O)[O-])s1)c1ccccc1Br | 4.2 | 42.8* | 12.1 | -2.4 | 14.8 | -17.9
COc1ccccc1NC(=O)c1ccccc1S(=O)(=O)c1ccc([N+](=O)[O-])cc1 | -20.3 | 20.1 | 0.6 | -14.0 | 0.2 | -0.2
O=S(=O)(c1ccccc1)N1CCC(O)(CSc2ccc(Cl)cc2)CC1 | 61.6* | 24.8 | 15.8 | 45.6* | 10.8 | -22.7
O=C(COC(=O)c1ccc(Br)o1)Nc1ncc([N+](=O)[O-])s1 | 12.8 | 41.2* | 11.2 | 12.1 | 8.7 | -11.5
Cc1ccnc(SCC(=O)Nc2sc3c(c2C#N)CCCC3)n1 | 69.1* | 80.2* | 10.4 | 74.2* | 4.6 | -30.5
COc1cc2c(cc1NC(=O)COC(=O)[C@@H](NS(=O)(=O)c1ccccc1)C(C)C)oc1ccccc12 | -5.4 | 74.6* | -0.9 | 19.6 | 1.4 | -6.3
COc1cc(/C=C2/NC(=O)N(Cc3ccccc3F)C2=O)ccc1Oc1ccc([N+](=O)[O-])cn1 | -8.2 | 15.3 | 0.9 | -13.2 | 1.5 | -0.5
COc1cccc(-c2cc(C(=O)Nc3cc(OC)c(OC)c(OC)c3)no2)c1 | -11.9 | 41.2* | -0.5 | -3.5 | -0.6 | -10.0
Cc1ccc(S(=O)(=O)N2CCN(c3cc4c(cc3[N+](=O)[O-])n(C)c(=O)n4C)CC2)cc1 | -10.1 | 16.5 | 12.2 | -5.8 | 10.0 | -13.7
CCc1nnc(N2C(=O)c3ccc(Oc4ccc([N+](=O)[O-])cc4)cc3C2=O)s1 | -9.7 | 19.6 | 0.2 | -27.8 | -0.1 | 1.8
CCn1c(SCc2nc(CC(=O)Nc3ccccc3OC)no2)nnc1-c1cccs1 | -15.9 | 70.5* | -0.5 | -5.5 | 0.3 | -5.7
N#Cc1cc2ccccc2nc1SCc1ccccn1 | 1.0 | 49.1* | 4.3 | 17.9 | 4.1 | -9.4
COc1ccccc1C(=O)NC(=O)CSc1nnc(N)s1 | -3.5 | 2.3 | -0.4 | -6.1 | 0.4 | -2.9
CC(=O)Nc1ccc(SCCN2CC[C@@H](C(C)(C)C)CCC2=O)cc1 | -23.1 | 19.4 | 2.3 | -2.4 | 1.3 | 0.6
CC(NC(=O)CN(c1cccc(C(F)(F)F)c1)S(=O)(=O)c1ccc(Cl)c([N+](=O)[O-])c1)c1ccccc1 (configuration not stated) | 36.3* | 4.3 | -0.1 | 22.1 | 1.0 | -8.7
CCOC(=O)C1CCCN(C(=O)CCc2nnc(-c3ccc(C(C)=O)s3)o2)C1 (configuration not stated) | -10.8 | 42.2* | -1.2 | -13.9 | -0.1 | -2.8
Cc1c(Cl)cccc1NC(=O)CSc1ncnc2c1cnn2CCc1ccccc1 | -8.4 | 19.3 | -0.4 | -10.5 | 1.2 | -4.2
COc1ccc(OC)c(NC(=O)CSc2nccn2Cc2ccco2)c1 | -20.5 | 25.1 | 2.6 | -22.8 | 2.7 | -3.2
CC(C)CN(C(=O)COC(=O)Cc1c[nH]c2ccccc12)c1c(N)n(Cc2ccccc2)c(=O)[nH]c1=O | -3.9 | 14.2 | -1.1 | 3.0 | -0.1 | -10.1
SMILES | CHO parental Ca | OX1R antag-1 | OXTR agonist | OX1R antag-2 | V1aR counter | OXTR potentiate
Cc1c(C(=O)Nc2cccc([N+](=O)[O-])c2)csc1-c1ccccc1 | -4.1 | 72.2* | -2.2 | 8.9 | -0.4 | -6.6
COc1ccccc1-c1nnc2sc(-c3ccc(N(C)C)cc3)nn12 | -18.8 | 69.0* | -1.0 | 14.5 | 0.2 | -7.1
Cc1ccc(S(=O)(=O)Nc2cccc3c2O[C@H](CN(C)Cc2ccccc2)[C@@H](C)CN([C@H](C)CO)C3=O)cc1 | -11.1 | 14.5 | 0.0 | -2.3 | 0.8 | 9.0
Cc1sc2ncnc(NCC(O)c3ccccc3)c2c1C (configuration not stated) | 43.2* | 27.9 | 13.4 | 19.7 | 12.1 | -14.9
COc1cc(/C=C2/SC(=S)N(Cc3ccccc3)C2=O)ccc1O | 33.2* | 7.6 | 27.6* | 33.1 | 36.3* | -4.8
O=C1NCCc2c1[nH]c1ccc([N+](=O)[O-])cc21 | 5.2 | 28.2 | -0.3 | -1.6 | 0.8 | -12.2
Cc1nc2ccccc2n1Cc1ccc(Cl)cc1 | 30.6* | 43.1 | 9.3 | 3.6 | 11.1 | -21.8
O=C(Nc1nc(-c2ccccc2)cs1)c1ccc(N2CCOCC2)c([N+](=O)[O-])c1 | 41.0* | 80.3* | 8.7 | 38.0 | 6.6 | -10.1
N#Cc1cn(-c2cccc(C(F)(F)F)c2)c(=O)[nH]c1=O | -12.4 | -1.6 | 2.1 | 1.9 | 0.4 | -5.7
O=[N+]([O-])c1ccc(Sc2ccccn2)nc1 | 2.0 | 72.7* | -1.8 | 0.4 | -1.5 | -10.7
CCN(CC)CCn1c2ccccc2c2nc3ccccc3nc21 | -10.7 | 66.6* | -0.5 | -2.4 | 6.6 | -11.3
COc1ccc(S(=O)(=O)N2CCCOC2CNC(=O)C(=O)NCc2cccnc2)cc1 (configuration not stated) | -3.7 | -12.6 | -0.8 | -7.8 | 0.6 | -8.0
CCOC(=O)CSc1[nH]c2cc(OC)ccc2c1[N+](=O)[O-] | -0.9 | 30.6 | 0.8 | -16.3 | -0.1 | -2.9
Cc1ccc(S(=O)(=O)N/N=C/c2ccc(OC3CSC3)cc2)cc1 | 56.0* | -5.1 | 23.5* | 84.5* | 40.1* | -29.2
Cc1cc(N2C(=O)C(O)=C(C(=O)c3ccc(C)o3)C2c2ccc([N+](=O)[O-])cc2)no1 (configuration not stated) | -14.2 | 19.1 | 0.0 | -7.1 | -0.3 | -4.2
CN(Cc1ccccc1)C(=O)COC(=O)CCN1C(=O)C2CC=CCC2C1=O (configuration not stated) | -15.5 | 0.5 | 1.4 | -16.1 | 1.1 | 0.4
Cc1cc(C)c(S(=O)(=O)c2ccc(C(C)(C)C)cc2)c(Cl)n1 | 43.2* | 11.5 | 10.2 | 2.3 | 5.6 | -21.4
Cc1ccc(S(=O)(=O)N2CCCc3ccccc32)cc1C | 30.0* | 5.2 | -1.5 | -16.0 | -1.2 | -1.8
CCn1c(CNC(=O)c2cc(OC)c(OC)c(OC)c2)cc2ccccc21 | 2.8 | 68.8* | 8.0 | 4.5 | 9.1 | -13.6
Nc1ccc(C(=O)Nc2ccc(OC(F)(F)C(F)F)c(NC(=O)c3ccc(N)cc3)c2)cc1 | -4.2 | 59.4 | 4.0 | 12.6 | 2.5 | -9.1
CCOC(=O)c1ccc(CNC(=O)c2cc(COc3ccccc3SC)on2)o1 | -2.9 | 12.1 | 1.0 | -13.9 | 3.8 | -10.8
CNC(=O)c1c(NC(=O)c2nc3ccccc3s2)sc2c1CCC2 | -6.2 | 44.0* | -0.5 | -8.0 | 0.3 | -5.0
